Source: PubChem BioAssay (several laboratories)
Sampled rows, rich in hits. Any-hit rate of the full collection: about 1%.
FXN GAA850 act = frataxin GAA850 promoter activation; activation, % at 6 µM; HEK293 lucGAA850 FXN promoter luciferase reporter, 24 h; percent of 10 µM SAHA response; hit rate 0.56% among 360,000;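 active = activation above the average of all compounds screened plus 3 SD, cutoff fixed separately per campaign, cut at about 7.5% in these data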
XiGFP reactiv = activators of X-chromosome reactivation in mouse fibroblasts | XiGFP mouse fibroblasts, % GFP-positive cells imaging, 3 d; cells co-treated with 5-aza-dC sensitizer; scaled so ellipticine positive control = 100% | activation, % at 7.58 µM | hit rate 0.055% among 360,000;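 active = mean normalized replicate activation at least 10% and every replicate at or above 10%; inconclusive = only one of the two criteria met; inactive = mean below 10% and not all replicates reach 10%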
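System: 68-5-11 XiGFP fibroblast line; Timing: 3 days compound exposure; Compound dosing: one concentration, pinned; Benchmarks: positive control ellipticine, 6 µM final; Buffer or medium: DMEM containing 5-aza-dC.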
CaV13 ICDI inh = Disruptors of the CACNA1D IQ motif to Ca2+-dependent inactivation inhibitor domain association, primary screening, Förster resonance energy transfer in intact living …. HEK cells, CFP/YFP FRET ICDI-IQ, plate reader, 10 min; percent FRET-ratio fall versus neutral wells. inhibition, % at 12.3 µM. hit rate 0.098% among 340,000;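 active = mean replicate inhibition of at least 30% and at least 1% of replicates passing that level; inconclusive = only one of the two criteria is met; inactive = neither criterion is met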
GSIS activator = GLuc luminescence reporter in INS-1E cells, primary screen for activators of glucose-dependent secretion of insulin. INS-1E GLuc reporter insulin secretion, 2-3 h. activation, % at 16.6 µM. hit rate 0.61% among 370,000. AID 743287;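 active = lowest replicate activation of at least 40%, so every replicate reaches that level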
Numbers stand for hits; - = inactive; ? = inconclusive; . = not tested or not shown; + = active, no number; ! = not active in a repeat.

SMILES	FXN GAA850 act	XiGFP reactiv	CaV13 ICDI inh	GSIS activator
COc1cc2c(cc1OC)-c1cc(Nc3ccc(N(C)C)cc3)nc(=O)n1CC2	-	-	-	79
N#CC1=C(N)OC2=C(C(=O)CCC2)C1c1cc2c(cc1Br)OCO2 (configuration not stated)	-	-	60	-
CCCN1C(=O)S/C(=C/c2ccc(N3CCOCC3)o2)C1=O	-	-	-	-
C[C@@H]1CN([C@H](C)CO)C(=O)Cc2cc(NC(=O)Nc3ccc4c(c3)OCO4)ccc2O[C@@H]1CN(C)S(=O)(=O)c1cn(C)cn1	.	-	.	-
CCOc1ccc(CCNC(=O)COC(=O)c2cccc(N(C)C)c2)cc1OCC	-	-	-	52
CONc1nc(NC(C)(C)C)nc(OCC#N)n1	-	-	-	65
CC(=O)Nc1ccc(NC(=O)C(C)OC(=O)/C=C/c2cn(-c3ccccc3)nc2-c2cccnc2)cc1 (configuration not stated)	-	-	-	392
Nc1ccc(C(=O)OCc2csc(-c3ccccc3)n2)cc1[N+](=O)[O-]	-	-	-	46
CN(C)c1ccc(/C=C/c2ccc3ccccc3n2)cc1	-	.	.	-
C[C@@H]1CCCCO[C@@H](CN(C)C(=O)Nc2cccc3ccccc23)[C@@H](C)CN([C@H](C)CO)C(=O)c2cc(NS(=O)(=O)c3cn(C)cn3)ccc2O1	.	-	.	-
CNC[C@@H]1Oc2ncc(C#CC3CCCCC3)cc2C(=O)N([C@@H](C)CO)C[C@@H]1C	.	-	.	-
Cc1ccsc1/C=N/N1CCN(c2ccccc2)CC1	7.8	.	-	-
Cc1noc(C)c1S(=O)(=O)Nc1ccc2c(c1)C(=O)N([C@@H](C)CO)C[C@@H](C)[C@H](CN(C)S(C)(=O)=O)OCCCC[C@@H](C)O2	.	-	.	-
C[C@@H]1CN([C@@H](C)CO)C(=O)Cc2cc(N(C)C)ccc2O[C@H]1CN(C)CC1CC1	.	-	.	-
O=C(CC1C(=O)NCCN1C(=O)Nc1ccccc1)Nc1ccc(F)cc1 (configuration not stated)	-	-	-	.
O=C(C[C@@H]1C[C@H]2c3cc(NC(=O)C4CCC4)ccc3O[C@H]2[C@H](CO)O1)NCc1cccnc1	.	-	.	-
CC(C)C(=O)Nc1sc2c(c1C(N)=O)CCN(Cc1ccccc1)C2	-	-	+	-
COc1cc2c(cc1OC)/C(=C/c1ccc(Cl)cc1)C(=O)OC2	-	-	-	62
CN1CCN(C(=O)C[C@@H]2CC[C@@H]3[C@H](COC[C@@H](O)CN3C(=O)Nc3cc(Cl)cc(Cl)c3)O2)CC1	.	-	.	-
COc1cccc(OCCCN2CCC(C(O)(c3ccccc3)c3ccccc3)CC2)c1	.	-	-	-
O=C(O)c1ccc(Oc2ccc(C(F)(F)F)cn2)cc1	-	-	-	-
COc1ncnc2c1ncn2CCCN[C@H](C)c1cccc2ccccc12	-	-	-	-
CC[C@@]1(C(=O)OC)N[C@H](CN(C)C(=O)c2ccccc2)[C@@H]2C(=O)N(Cc3ccccc3)C(=O)[C@@H]21	-	-	-	-
Nc1nc(N)c2cc(Sc3ccc(Cl)cc3)ccc2n1	-	-	-	186.8
CCOC(=O)c1cnc(-c2ccccc2)nc1Oc1ccc(OC)cc1	-	-	-	-
SMILES	FXN GAA850 act	XiGFP reactiv	CaV13 ICDI inh	GSIS activator
O=C(Nc1cccc(S(=O)(=O)C(F)(F)F)c1)[C@@H]1O[C@H](CO)[C@@H](O)[C@H]1O	-	-	-	43
CCN(CC)C1=CC2=CC(=C(C#N)C#N)CCC2CC1 (configuration not stated)	-	82	-	-
CN(C)S(=O)(=O)c1ccc2c(c1)/C(=C/c1cc3c([nH]1)CCCC3)C(=O)N2	-	113	-	-
CO[C@H]1CN(C)C(=O)c2ccc(NC(C)=O)cc2OC[C@H](C)N(C(=O)CN2CCOCC2)C[C@H]1C	.	-	.	-
CCOC(=O)c1nc(-c2ccccc2)oc1N(C)C	-	.	-	84.4
COC(=O)C[C@H]1C=C[C@@H](NS(=O)(=O)c2ccccc2F)[C@H](CO)O1	.	-	.	-
O=c1cc(-c2ccccc2)nc(SCc2ccc(Cl)cc2)[nH]1	-	.	.	.
COc1ccc2oc(-c3ccc(NC(=O)c4ccc(N5CCOCC5)c([N+](=O)[O-])c4)cc3)nc2c1	-	.	-	109
COc1ccc(OC)c(NC(=O)c2cc3c(Cl)nc4ccccc4c3s2)c1	-	-	-	52
ClC(Cl)(c1nnnn1-c1ccccc1)c1nnnn1-c1ccccc1	-	-	-	139
O=C(CNC(=O)c1ccco1)N/N=C/c1ccc(C(=O)O)cc1	-	-	-	48
O=C(NCc1ccccn1)c1ccccc1OCc1ccc(Cl)cc1Cl	-	-	-	49
O=C(Nc1ccc(C(F)(F)F)cc1)N1C[C@@H]2N[C@H](C1)C2c1ccc(-c2ccccc2)cc1 (some centres not stated)	.	-	.	755!
CC(C)(C)c1ccccc1OCC(O)CN1CCN(c2ccccn2)CC1 (configuration not stated)	-	-	-	63.4
COc1ccc(Nc2nc(N)c([N+](=O)[O-])c(NCCO)n2)cc1	-	-	-	-
CCC(=O)N1C[C@H](C)[C@@H](OC)CN(C)C(=O)c2ccc(NC(=O)C3CCOCC3)cc2OC[C@H]1C	.	-	.	-
Cn1c(=O)n(CCc2ccccc2)c2ccccc21	-	-	-	-
O=C(/C=C/c1ccc(Br)cc1)c1ccco1	-	-	-	-
O=C(COc1ccccc1)N(Cc1cccc(F)c1)C1CCS(=O)(=O)C1 (configuration not stated)	-	-	-	51
C[C@H](CO)N1C[C@H](C)[C@H](CN(C)Cc2ccncc2)Oc2ccc(NC(=O)c3ccncc3)cc2C1=O	.	-	.	-
COc1ccc(C(=O)C2CCCN(Cc3cccn3-c3nccs3)C2)cc1OC (configuration not stated)	-	-	-	81
CCCC#Cc1ccc2c(c1)O[C@H](CN(C)Cc1ccncc1)[C@H](C)CN([C@@H](C)CO)S2(=O)=O	.	-	.	-
COc1ccc(CCNC(=O)c2cc(S(=O)(=O)N3CCCCC3)c[nH]2)cc1OC	-	-	43.2	-
Cc1nc2ccccc2c2oc(C(=O)N3CCCC(C)C3)cc12 (configuration not stated)	-	-	-	46
O=c1[nH]ncc(N/N=C\c2cccnc2)c1Cl	-	-	-	-
SMILES	FXN GAA850 act	XiGFP reactiv	CaV13 ICDI inh	GSIS activator
Cc1cccn2c(=O)c3cc(C(=O)NCc4ccc(F)cc4)c(=N)n(CCCN4CCOCC4)c3nc12	-	?	116	-
C[C@@H](NC(=O)C[C@@H]1C[C@@H]2c3cc(NC(=O)CN(C)C)ccc3O[C@@H]2[C@H](CO)O1)c1ccccc1	.	-	.	-
C[C@@H]1CN([C@H](C)CO)S(=O)(=O)c2ccc(-c3ccc(C#N)cc3)cc2O[C@H]1CN(C)C	.	-	.	48
CCn1c(SCC(=O)N/N=C/c2ccc(O)c(OC)c2)nc2ccccc21	-	-	-	-
Cc1ccc(CNC(=O)c2ccc3nc4[nH]c5ccccc5c4nc3c2)cc1	.	-	-	61.3
Cc1cc(=O)oc2cc(OC(=O)c3cncc(Br)c3)ccc12	-	-	44.8	-
CC(=O)Oc1ccc2cc(-c3nc4ccccc4n3C)c(=O)oc2c1	-	.	33.0	.
